Data set [1] deals with Mycobacteroides abscessus. The data set is described as follows: Antibacterial activity against Mycobacterium abscessus ATCC 19977 expressing tomato RFP assessed as bacterial growth inhibition incubated for 3 days in MHII medium by RFP fluorescence based broth microdilution method. The conditions noted are these: ATCC 19977, 72 h, time 3 day. The class given is functional. The method, boiled down:
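Broth microdilution in MHII broth with 0.05 % Tween 80, against the RFP-expressing strain. Twofold nine-point dilution series. Inoculum 5 x 10⁵ cells/mL from a mid-log preculture. Incubated 3 days at 37 °C. Read-out by RFP fluorescence (ex 544/em 590 nm). Controls were 1 % DMSO and 100 μM amikacin. MIC₉₀ from duplicates, averaged.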
A general note: Broth dilution looks for growth in wells or tubes with falling amounts of substance.

Data set [2] is described as follows: Stability in human plasma at 1 uM measured over 120 mins by HPLC-MS/MS analysis. It counts as ADME, cell-free. Conditions: 2 h.
The test system of data set [3] is Mycobacteroides abscessus. The data set can be described thus: Antibacterial activity against Mycobacterium abscessus ATCC 19977 expressing tomato RFP assessed as bacterial growth inhibition incubated for 3 days in 7H9 medium by RFP fluorescence based broth microdilution method. The class given is functional. Conditions: ATCC 19977, 72 h, time 3 day. In outline:
(§1)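 Broth microdilution in 7H9 with 10 % ADS and 0.05 % Tween 80. Twofold nine-point dilution series. Inoculum 5 x 10⁵ cells/mL taken from a mid-log preculture. Incubation at 37 °C, 3 days for M. smegmatis and M. abscessus, 5 days for M. intracellulare. Read-out by RFP fluorescence (ex 544/em 590 nm). Controls were 1 % DMSO and 100 μM amikacin. MIC₉₀ from duplicates, averaged.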

The subject of data set [4] is Mycobacteroides abscessus. The data set can be described thus: Antibacterial activity against Mycobacterium abscessus ATCC 19977 expressing tomato RFP infected in human THP-1 cells assessed as bacterial growth inhibition incubated for 4 days in RPMI medium by RFP fluorescence based assay. It counts as functional. Conditions: ATCC 19977, 96 h, time 4 day. In outline: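 RFP M. abscessus washed, moved into RPMI, filtered through 5 µm and opsonised with 10 % human serum for 30 min. THP-1 cells infected at MOI 5:1 with PMA 40 ng/mL for 4 h at 37 °C, then washed. Infected cells (1x10⁵/well) given a ten-point twofold series. Incubated 4 days at 37 °C, 5 % CO₂. Cells PFA-fixed and DAPI-stained. RFP quantified by imaging. Controls were DMSO and 1.5 µM bedaquiline. Duplicate.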

The test system of data set [5] is Mycobacterium intracellulare. The data set is described as follows: Antibacterial activity against Mycobacterium intracellulare ATCC 35761 expressing tomato RFP assessed as bacterial growth inhibition incubated for 5 days in 7H9 medium by RFP fluorescence based broth microdilution method. The class given is functional. Conditions: ATCC 35761, 120 h, time 5 day. In outline:
as §1

Data set [6] is described as follows: Metabolic stability in pooled human liver microsomes assessed as half life at 2 uM measured over 40 mins in presence of NADPH-cofactor system by HPLC-MS/MS analysis. It counts as ADME, Microsome. In outline:
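Pooled mixed-gender human liver microsomes at 0.42 mg protein/mL in 100 mM phosphate pH 7.4 with MgCl₂ and an NADPH-regenerating system. Test compound 2 μM, 1.6 % solvent, at 37 °C. Five time points over 40 min, stopped with acetonitrile, analysed by HPLC-MS/MS. t1/2 from the slope of ln(AUC) versus time. Controls lacked NADPH. Duplicates.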
For orientation: Liver microsomes are a subcellular fraction often used to study metabolism.

The nature of data set [7]: Stability in mouse plasma at 1 uM measured over 120 mins by HPLC-MS/MS analysis. It counts as ADME, cell-free. Conditions: 2 h.
For data set [8], the system named is Mycobacteroides abscessus. The data set can be described thus: Bactericidal activity against Mycobacterium abscessus ATCC 19977 assessed as reduction in viable bacteria incubated for 4 days by microplate dilution assay. The class given is functional. Conditions: time 4 day.
For data set [9], the system named is Mycobacterium tuberculosis. The data set can be described thus: Antibacterial activity against Mycobacterium tuberculosis. The class given is functional.
For data set [10], the system named is Mycobacterium tuberculosis. The data set can be described thus: Antibacterial activity against Mycobacterium tuberculosis H37Rv ATCC 27294 assessed as bacterial growth inhibition incubated for 7 days in 7H9 medium by optical density based microplate reader analysis. It counts as functional. The conditions noted are these: H37Rv ATCC 27294, 168 h, time 7 day. The method, boiled down:
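Compounds serially diluted in flat-bottom 96-well plates. Mid-log culture mixed in to a final OD₆₀₀ of 0.05. Sealed plates incubated in humidified boxes at 37 °C for 7 days with shaking at 80 rpm. Turbidity read at 600 nm. MIC₉₀ taken from dose–response curves. Two biological replicates, averaged.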

Data set [11] deals with Mycolicibacterium smegmatis. The data set is described as follows: Antibacterial activity against Mycobacterium smegmatis mc2 155 expressing tomato RFP assessed as bacterial growth inhibition incubated for 3 days in 7H9 medium by RFP fluorescence based broth microdilution method. The class given is functional. The conditions noted are these: mc2 155, 72 h, time 3 day. The method, boiled down: as §1

Data set [12] has as its system A-375. The data set is described as follows: Cytotoxicity against human A-375 cells assessed as reduction in cell viability incubated for 72 hrs by SRB assay. It counts as toxicity, cell-based. (In general: In SRB staining, fixed cells bind dye roughly in proportion to their protein.)
Data set [13] has as its system HeLa. The data set can be described thus: Cytotoxicity against human HeLa cells assessed as reduction in cell viability incubated for 72 hrs by SRB assay. The class given is toxicity, cell-based.
In data set [14] the test system is Mycobacteroides abscessus. The data set can be described thus: Antibacterial activity against Mycobacterium abscessus. It counts as functional.
In data set [15] the test system is MCF7. The data set is described as follows: Cytotoxicity against human MCF7 cells assessed as reduction in cell viability incubated for 72 hrs by SRB assay. It counts as toxicity, cell-based.
In data set [16] the test system is HT-29. The data set can be described thus: Cytotoxicity against human HT-29 cells assessed as reduction in cell viability incubated for 72 hrs by SRB assay. It counts as toxicity, cell-based.
The subject of data set [17] is A2780. The data set is described as follows: Cytotoxicity against human A2780 cells assessed as reduction in cell viability incubated for 72 hrs by SRB assay. It counts as toxicity, cell-based.
A short description of data set [18]: Cytotoxicity against mouse NIH3T3 cells assessed as reduction in cell viability incubated for 72 hrs by SRB assay. It counts as toxicity, cell-based. The conditions noted are these: mouse, NIH3T3 cells.
Data set [19] relates to Mycobacteroides abscessus. The data set is described as follows: Antibacterial activity against MMV688845-resistant Mycobacterium abscessus Bamboo 845R-2.1 harboring rpoB/beta subunit P473L mutation assessed as bacterial growth inhibition incubated for 3 days by optical density based analysis. It counts as functional. Conditions: Bamboo 845R-2.1, 72 h, time 3 day. The method, boiled down:
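Tenfold-point twofold dilution series in 7H9, final DMSO 1 %. Final ranges typically 50–0.098 or 6.25–0.012 μM. Mid-log culture added to an initial OD₆₀₀ of 0.05 (5*10⁶ CFU/mL). Incubated 3 days at 37 °C with shaking at 110 rpm. Growth taken as OD₆₀₀ on day 3 minus day 0, as % of drug-free wells. MIC₉₀ read visually from the curves. Clarithromycin as control. Two biological replicates, averaged.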

Data set [20] deals with Mycobacteroides abscessus. The data set can be described thus: Bactericidal activity against Mycobacterium abscessus ATCC 19977 assessed as reduction in viable bacteria at 6.25 to 12.5 uM incubated for 4 days by microplate dilution assay. It counts as functional, organism-based. The conditions noted are these: dose 6.25-12.5 µM, time 4.0 day.
A short description of data set [21]: Kinetic solubility of compound in PBS at 0.78 to 500 uM measured immediately by nephelometric method. The class given is physicochemical. Conditions: buffer, dose 0.78-500 µM. The method, boiled down:
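DMSO stocks prediluted in DMSO, then diluted 1:50 into PBS (2 % DMSO final) and read immediately by nephelometry at 0.78–500 μM; blank-corrected data fitted by segmental regression; quadruplicates from one stock.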

For data set [22], the system named is Mycobacteroides abscessus. The data set can be described thus: Antibacterial activity against Mycobacterium abscessus Bamboo harboring inactive clarithromycin-sensitive erm41 C28 sequevar assessed as bacterial growth inhibition incubated for 3 days in 7H9 medium by optical density based method. It counts as functional. The conditions noted are these: 72 h, time 3 day.

In brackets after ≈: the same amount, converted by molar mass. Activity calls are given as the source filed them. The calls are words filed in the database; no cut-off is given here.

As usually defined, the MIC90 is an inhibitory concentration at the 90% level, which refers to growth in some studies and to a panel of isolates in others. Broadly, the MIC50 is an inhibitory concentration at the 50% level, which refers to growth in some studies and to a panel of isolates in others. A word on the EC50: it is the concentration at which the effect is half-maximal. Consider `O=C(N[C@H](Cc1ccccc1)C(=O)Nc1ccccc1N1CCOCC1)c1cccs1`, for which the MIC90 in data set [1] was 12.5 µM (≈ 5.44 µg/mL); in data set [3], 6.25 µM (≈ 2.72 µg/mL); in data set [4], 12.5 µM (≈ 5.44 µg/mL); in [5], 0.78 µM (≈ 0.34 µg/mL); in [9], 1.2 µM (≈ 0.523 µg/mL); in data set [10], 0.78 µM (≈ 0.34 µg/mL). The MIC90 in [11] is 0.78 µM (≈ 0.34 µg/mL); in data set [14], 7 µM (≈ 3.05 µg/mL); in data set [19], greater than 100 µM; in [22], 4.4 µM (≈ 1.92 µg/mL). In addition, the Stability entry is “Stable” in data set [2] and “Unstable” in data set [7]. The MIC50 is 1.56 µM (≈ 0.679 µg/mL) in [4] and 1.7 µM (≈ 0.74 µg/mL) in data set [22]. In data set [6], the t1/2 was 1.7 min. The MBC99 in data set [8] is 50 µM (≈ 21.8 µg/mL). In addition, the concentration giving a half-maximal response (EC50) in data set [12], in data set [13], in [15], in [16] and in data set [17] was greater than 30 µM throughout. In [18], the EC50 at 72 h was greater than 30 µM. For the same compound, in data set [20], the outcome was inactive. The Kinetic_solubility in data set [21] is 82 µM.
